Structures are written as SMILES.

This data set is described as follows: Toxicity liver stage against HepG2, at 10uM. Type of data set: cell-based. On the set-up: test concentration 10 uM, cell line HepG2-A16-CD81EGFP. As to conditions: human, HepG2-A16-CD81EGFP cells; read-out: INHIBITION
A digest of the protocol:
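Uninfected HepG2-A16-CD81EGFP cells, 3 × 10^3 per well, 1536-well, plated on prespotted compound at 10 μM final, parasite-free screening media added to match infected plates; puromycin 10 μM positive, DMSO 0.5% negative; run in parallel with 48 h PbLuc assay at 37 °C, 5% CO2; viability by CellTiter-Glo luminescence, normalized to controls.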
Take `COC(=O)COn1c(SC(C)C)nc2ccccc2c1=O`: the cytotoxicity at 10 µM was -6.17%.
For the compound `COc1ccc(NC(=O)C2OC(c3cccs3)=NN2C(C)=O)cc1` (configuration not stated), the cytotoxicity at 10 µM was -1.6%.
The value for `CC(C)(Oc1ccc(C(N)=O)cc1)C(=O)N(CCC#N)CC1CCCO1` (configuration not stated) was 5.55%; that for `COc1ccccc1CN1CC(O)CN(S(=O)(=O)C(C)C)CC1=O` (configuration not stated) was -12.4%.
The figure for `CCOC(=O)N1CC(=O)N(CCc2ccccc2)CC(O)C1` (configuration not stated) is -4.73%; for `CC(C)CNC(=O)Cc1cnc(-n2cccc2)s1` it is -3.66%.
The figure for `COc1cn(CC(=O)N2CCN(c3ccc(Cl)cc3)CC2)c(C)cc1=O` is 1.82%.
Regarding `CCN(CC)C(=O)CSc1nc2c(cnn2CCO)c(=O)[nH]1`, the cytotoxicity at 10 µM was 1.29%.
`O=S(=O)(NCC(O)c1ccoc1)c1ccc(Br)s1` (configuration not stated): the cytotoxicity at 10 µM is 5.76%.
The value for `CN1[C@H](CN2CCCC2)C[C@@H]2CN(C(=O)c3ccsc3)CC[C@@H]21` was 0.847%; that for `CN(C)CCNC(=O)c1noc2c1CN(C(=O)N(C)C)CC2` was 10.6%.
For `CS(=O)(=O)N1CCC2(CCCN(c3ncc(F)cn3)C2)C1` (configuration not stated), the cytotoxicity at 10 µM was 5.19%.
The figure for `c1cnc(OCc2nnc3n2CCN(Cc2ccco2)C3)nc1` is -2.12%; for `c1cc(-c2nnn3c2COC(CNCC2CCOCC2)C3)ccn1` (configuration not stated) it is -23.8%; for `CS(=O)(=O)N1C[C@@H]2COC[C@@H](CC(=O)N3CCCCO3)[C@@H]2C1` it is 10.6%.
The value for `CC(C)(C)NC(=O)c1nn(C2CCS(=O)(=O)C2)c2c1CCCC2` (configuration not stated) was 10.1%; that for `COc1ccc(NC(=O)CCSc2ccc3nncn3n2)c(OC)c1` was -15.3%; that for `CC(C)NC(=O)N1CCC2(CC(C(=O)NCc3cccnc3)=NO2)C1` (configuration not stated) was -0.8%.
The value for `CCCN1CCN(C(=O)C(C)n2cc(Br)cn2)CC1` (configuration not stated) was -18.8%; that for `CN(C)CCn1nc(C2CCN(Cc3ccccc3)C2)c2cccnc21` (configuration not stated) was -7.47%; that for `Cn1ccc(C(=O)N2CCC(Cc3ccc4ncccc4c3)CC2)n1` was 13.7%.
`COCCNc1ccc(CC2CCCN(c3ncccn3)C2)nn1` (configuration not stated): the cytotoxicity at 10 µM was 3.81%.
The value for `Cc1cc(N(C)C)cc(C2CCN(S(=O)(=O)c3cccnc3)C2)n1` (configuration not stated) was 4.26%.
The figure for `Cc1ncc(-c2ccccn2)c(CCNC(=O)CCC2CCCO2)n1` (configuration not stated) is 11.7%; for `Cc1c(CN2C[C@@H](O)[C@H](Oc3cccc(F)c3)C2)cnn1C` it is -8.21%.
The figure for `Cc1nn(C)cc1S(=O)(=O)NC1(CN2CCOCC2)CCCCC1` is -8.27%; for `Cc1ccc2c(c1)C(=O)NCC1(CCN(C(=O)c3ccccn3)CC1)O2` it is -25%.
For the compound `Cc1ccccc1-c1cncc(C2CCN(Cc3cnn(C)c3)CC2)n1`, the cytotoxicity at 10 µM is -30.6%.
`OC1(CNc2cccc(F)c2)CCNCC1`: the cytotoxicity at 10 µM stood at 5.38%.
Regarding `CC(=O)NCCNC(=O)c1sccc1Br`, the cytotoxicity at 10 µM turned out to be 4.2%.
In the case of `O=S(=O)(c1cncc(F)c1)N1CCSC2(CCCCC2)C1`, the cytotoxicity at 10 µM came out at 9.48%.
Consider `Cn1cccc(NC(=O)NCCOCc2ccccc2)c1=O`, for which the cytotoxicity at 10 µM was -37.8%.
As to `Cc1ccc(-c2noc(Cn3nc(C(N)=O)ccc3=O)n2)cc1`, the cytotoxicity at 10 µM is -1.6%.
Turning to `COc1cccc(S(=O)(=O)CCN2CCN(CC(F)F)CC2)c1`, the cytotoxicity at 10 µM is -3.96%.
The value for `Cc1ccc(C2COCCN2C(=O)c2ccc(C)s2)o1` (configuration not stated) was -3.9%; that for `COCc1noc(C2(c3cccc(Cl)c3)CCOCC2)n1` was -2.93%.
The value for `COc1ccccc1C(=O)NS(=O)(=O)c1cncc(Br)c1` was -6.05%.
The value for `CC(C)NC(=O)Nc1ccc(CS(C)(=O)=O)cc1` was 1.69%.
For `CCCc1noc(CCC(=O)N2CCCCC2Cn2cc(C)cn2)n1` (configuration not stated), the cytotoxicity at 10 µM was -0.232%.
The value for `Cn1cc(Br)cc1C(=O)NC1(C#N)CC1` was 21.8%; that for `NC(=O)c1ccc(OCC(=O)N2CCCC2c2ccc[nH]2)cc1` (configuration not stated) was -5.82%; that for `NS(=O)(=O)c1ccc(CNCC(=O)NCc2ccc(Cl)cc2Cl)cc1` was -48.6%.
The figure for `COc1cc(NC2CCCNC2)cc(OC)c1` (configuration not stated) is -9.57%; for `COc1ccc(CNC(C)c2cnc3cc(C)nn3c2C)cc1` (configuration not stated) it is -4.86%.
The value for `Cc1cc(Br)c(O)c(C(=O)N2CCC(CN3CCCCCC3)CC2)c1` was 8.29%; that for `Cc1ccc(CC2CCCN2CC(=O)NCc2ccccn2)cc1` (configuration not stated) was 6.46%.
Turning to `OCc1nnc2n1CCN(c1cnccn1)C2`, the cytotoxicity at 10 µM amounted to 5.59%.
The figure for `CC(C)NC(=O)N1CC[C@H]2N(C)CC[C@@]2(C(=O)Nc2cccnc2)CC1` is -109%; for `CS(=O)(=O)N1C[C@@H]2COC[C@]2(COCC(=O)N2CCCC2)C1` it is -114%; for `CN1CCN(S(=O)(=O)C2CC2)Cc2cccnc21` it is -108%.
The value for `CC(C)N1Cc2c(C(=O)N3CCN(C)CC3)nn(C)c2C1` was -104%; that for `CCN1CCC2(COCc3cnc(-c4cccnc4)nc32)C1` (configuration not stated) was 4.04%.
As to `Cc1ncc(-c2ccnc(N3CCCCC3)n2)c(=O)[nH]1`, the cytotoxicity at 10 µM was found to be 7.53%.
The figure for `Cc1nc(CN(C)C(=O)Nc2cccc(C)c2C)no1` is -0.739%; for `CCN(Cc1cn(C)nc1-c1ccc2c(c1)OCCO2)CC1CCCO1` (configuration not stated) it is 2.85%.
The value for `CCN(CC1CCCCO1)C(=O)CCNC(=O)c1ccccc1F` (configuration not stated) was -42.9%; that for `CN(C)CCN(C)C1CCCN(C(=O)c2ccc(Cn3ccnc3)o2)C1` (configuration not stated) was 6.69%.
Regarding `CCN(C)S(=O)(=O)NCC1CCN(Cc2ccccc2F)C1` (configuration not stated), the cytotoxicity at 10 µM is -2.48%.
The value for `Cn1nc(C2CC2)c2c1NC(=O)CC2c1cc(CN2CCCC2)cs1` (configuration not stated) was -2.2%.
The figure for `c1cc2c(cc1OC[C@@H]1CCCN3CCCC[C@H]13)OCCO2` is -2.48%.
The value for `CC(C)N1CCOC(CC(=O)N2CCCN(Cc3cccs3)CC2)C1` (configuration not stated) was -12.2%.
Take `Cc1nn(C)c2nc(NC(C)c3n[nH]c(=O)[nH]3)sc12` (configuration not stated): the cytotoxicity at 10 µM was found to be 4.91%.
The figure for `CCN(CC)C(=O)c1ccc(Cl)c(NC(=O)c2csnn2)c1` is 7.3%; for `CNc1ncc(CN(C)C(=O)c2cccc(-n3cnnc3)c2)cn1` it is 1.5%.
For `CN(C)C(=O)CN1CC=C(c2cnn(Cc3ccccc3)c2)CC1`, the cytotoxicity at 10 µM is -6.12%.
`CCCc1nnc(C(=O)N(C)Cc2cnc3ccccn23)o1`: the cytotoxicity at 10 µM is -3.41%.
With `CO[C@H]1C[C@@H](O)C12CCN(C(=O)CCSCc1ccc(F)cc1)CC2`, the cytotoxicity at 10 µM was -5.22%.
The figure for `CCS(=O)(=O)c1ncc(CN(C)Cc2ccccc2OC)n1CCOC` is -2.23%; for `CCN(Cc1cnn(C)c1)C(=O)c1ccc(C)c(N2CCNC2=O)c1` it is -7.08%; for `COc1ccc(OC2CCN(C(=O)CCc3nc(Cl)n[nH]3)CC2)cc1` it is 4.47%.
The figure for `Cc1nn(C)cc1C(=O)N1CCCC(c2nccn2Cc2cscn2)C1` (configuration not stated) is -4.32%; for `Cc1ccnc(NC(=O)C(C)Cn2cncn2)c1` (configuration not stated) it is 0.298%.
Turning to `CC(Nc1cccc(CN2CCOC2=O)c1)C(=O)Nc1cccc(F)c1` (configuration not stated), the cytotoxicity at 10 µM was -9.16%.
Take `CCOc1ccc(C(=O)N2CCCC2Cn2cc(C)cn2)cn1` (configuration not stated): the cytotoxicity at 10 µM was -20.2%.
`Cc1ccc(CC(=O)N2CCN(CC(O)C(C)(C)C)CC2)cn1` (configuration not stated): the cytotoxicity at 10 µM is -4.51%.
For `Cc1nnc2n1CCN(Cc1csc(-c3ccc(F)cc3)n1)C2`, the cytotoxicity at 10 µM is -6.78%.
The value for `COc1ccc(OCCCN2CCOC(Cn3cccn3)C2)cc1` (configuration not stated) was 5.34%; that for `CN(CCNC(=O)Nc1ccncc1)C1CCCCC1` was -0.39%; that for `Cc1cc(CN(C)C(=O)NC2CCS(=O)(=O)C2)no1` (configuration not stated) was -1.61%.
Take `Cc1nc(NC2CCCCC2)cc(C2CCCNC2)n1` (configuration not stated): the cytotoxicity at 10 µM is -30.3%.
The value for `COCCN1CCc2c(cnc(-c3ccoc3)c2C(=O)O)C1` was 0.908%; that for `CCC(CC)C(=O)N1CCC2(C1)CN(c1ccccc1)C(=O)CN2C` (configuration not stated) was 3.5%; that for `CCc1nc2ccccc2c(=O)n1CC1(O)CCNCC1` was -15.3%.
The figure for `CNC(=O)[C@H]1C[C@@H]2CN(Cc3csc(C)n3)C[C@@H]2N1S(C)(=O)=O` is -3.78%; for `Cc1ccc(C(=O)N2CCC3(CC2)CCN(CCN(C)C)C3=O)cn1` it is 5.36%; for `CN(Cc1cccnc1)Cc1cn2c(n1)CN(C1CCOC1)CC2` (configuration not stated) it is 6.2%.
The value for `CC(C)c1cc(C(=O)N2CCOC3(CCNCC3)C2)no1` was 3.65%; that for `Cc1ccc(C(=O)N2Cc3c(CN4CCCCC4)nn(C)c3C2)o1` was -1.94%.
On to `CC(C)c1cc(C(=O)N2CCc3nc(C4CCCN4)ncc3C2)cs1` (configuration not stated), for which the cytotoxicity at 10 µM was -16.5%.
The value for `CC(=O)N1CCCCC12CCCN(Cc1ccco1)C2` (configuration not stated) was 4.59%; that for `CN(C)C[C@]12COC[C@H]1CN(Cc1ccc3c(c1)OCO3)C2` was -123%; that for `O=C1COC2(CCN(C(=O)c3ccco3)CC2)CN1Cc1ccccn1` was 6.45%.
`c1csc(CN2Cc3nccn3CC(Cn3cncn3)C2)n1` (configuration not stated): the cytotoxicity at 10 µM was -9.35%.
The figure for `Cc1ccccc1CN1C[C@H]2CC[C@@H](C1)N(CC1CCC1)C2=O` is 4.86%.
The value for `O=C(c1cnccn1)N1C[C@H]2CC[C@@H](C1)N(C(=O)Cc1ccsc1)C2` was -13.3%.
`COc1ccc(-n2cc3nc(N)[nH]cc-3c2=O)cc1`: the cytotoxicity at 10 µM was 6.25%.
With `Cc1cc(C(=O)NC2CCC3(CCC(=O)N3C)CC2)no1` (configuration not stated), the cytotoxicity at 10 µM is -0.361%.

For the origin of these results see ChEMBL document CHEMBL4513216, “Probing the Open Global Health Chemical Diversity Library for Multistage-Active Starting Points for Next-Generation Antimalarials” (ACS Infect Dis, 2020).
